The text below walks through data of ChEMBL document CHEMBL1944507, “Structure-activity relationships for amide-, carbamate-, and urea-linked analogues of the tuberculosis drug (6S)-2-nitro-6-{[4-(trifluoromethoxy)benzyl]oxy}-6,7-dihydro-5H-imidazo[2,1-b][1,3]oxazine (PA-824)” (J Med Chem, 2012).

Test [1] has as its system Mycobacterium tuberculosis. Description: Antimicrobial activity against Mycobacterium tuberculosis H37Rv ATCC 27294 harboring pFCA-lux AB gene measured under aerobic condition after 8 days by luminescence analysis. The following applies: H37Rv ATCC 27294, 192 h. Type of test: functional. The gist of the method: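 MABA: replicating M. tb H37Rv exposed to compound aerobically for 8 days. […] Mean of at least two independent determinations ± SD.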

Test [2] deals with Mycobacterium tuberculosis. As to the kind of experiment: Antimicrobial activity against Mycobacterium tuberculosis H37Rv ATCC 27294 harboring pFCA-lux AB gene measured under anaerobic condition after 11 days by luminescence analysis. Type of test: functional. The following applies: H37Rv ATCC 27294, 264 h. An outline of the steps:
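LORA: luminescence-based low-oxygen-recovery assay on nonreplicating M. tb, 11-day anaerobic exposure. MIC is the mean of at least two independent determinations ± SD.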

SMILES strings stand for the structures. Converted amounts (≈) assume the structure as drawn.

For the compound `O=C(Nc1ccc(-c2ccnc(C(F)(F)F)c2)cc1)O[C@@H]1COc2nc([N+](=O)[O-])cn2C1`, the MIC in test [1] was 0.75 µM (≈ 0.337 µg/mL); in test [2], 6.2 µM (≈ 2.79 µg/mL). `O=C(NCc1ccc(-c2ccc(C(F)(F)F)cc2)cc1)O[C@@H]1COc2nc([N+](=O)[O-])cn2C1`: the values for the MIC in test [1] and in test [2] were 0.24 µM (≈ 0.111 µg/mL) and above 32 µM, respectively.

Consider `O=C(NCc1ccc(-c2ccc(F)cc2)cc1)O[C@@H]1COc2nc([N+](=O)[O-])cn2C1`, for which the MIC in test [1] turned out to be 0.11 µM (≈ 0.0454 µg/mL); in test [2] it was 4.5 µM (≈ 1.86 µg/mL).

`O=C(NCc1ccc(-c2ccc(OC(F)(F)F)cc2)cc1)O[C@@H]1COc2nc([N+](=O)[O-])cn2C1`: the MIC in test [1] was 0.52 µM (≈ 0.249 µg/mL); in test [2], 2.4 µM (≈ 1.15 µg/mL). Turning to `O=C(NCc1ccc(-c2ccc(C(F)(F)F)nc2)cc1)O[C@@H]1COc2nc([N+](=O)[O-])cn2C1`, the results for the MIC in test [1] and in test [2] were 0.69 µM (≈ 0.32 µg/mL) and 11 µM (≈ 5.1 µg/mL), respectively. On the same counts, the results for `O=C(O[C@@H]1COc2nc([N+](=O)[O-])cn2C1)N1CCN(c2ccc(OC(F)(F)F)cc2)CC1` are 0.033 µM (≈ 0.0151 µg/mL) and 1.1 µM (≈ 0.503 µg/mL). `O=C(O[C@@H]1COc2nc([N+](=O)[O-])cn2C1)N1CC[C@H](Oc2ccc(OC(F)(F)F)cc2)C1`: the MIC in test [1] was 0.06 µM (≈ 0.0275 µg/mL); in test [2], 1.6 µM (≈ 0.733 µg/mL). Turning to `O=C(O[C@@H]1COc2nc([N+](=O)[O-])cn2C1)N1CCC(Oc2ccc(C(F)(F)F)nc2)CC1`, the MIC in test [1] came to 0.14 µM (≈ 0.064 µg/mL); in test [2] it was 27 µM (≈ 12.3 µg/mL). With `CN(Cc1ccc(OC(F)(F)F)cc1)C1CCN(C(=O)O[C@@H]2COc3nc([N+](=O)[O-])cn3C2)CC1`, the minimum inhibitory concentration (MIC) was found to be 0.18 µM (≈ 0.0899 µg/mL) in test [1] and 26 µM (≈ 13 µg/mL) in test [2]. For the compound `O=C(COc1ccc(-c2ccc(C(F)(F)F)cc2)cc1)N[C@@H]1COc2nc([N+](=O)[O-])cn2C1`, the MIC in test [1] was 0.25 µM (≈ 0.116 µg/mL); in test [2], above 32 µM. `O=C(N[C@@H]1COc2nc([N+](=O)[O-])cn2C1)OCc1ccc(-c2ccc(F)cc2)cc1`: the MIC in test [1] worked out at 0.085 µM (≈ 0.0351 µg/mL); in test [2] it was 4.2 µM (≈ 1.73 µg/mL).

For the compound `O=C(N[C@@H]1COc2nc([N+](=O)[O-])cn2C1)OCc1ccc(-c2ccc(C(F)(F)F)cc2)cc1`, the MIC in test [1] worked out at 0.08 µM (≈ 0.037 µg/mL); in test [2] it was 4.5 µM (≈ 2.08 µg/mL).

On to `O=C(COc1ccc(-c2ccc(C(F)(F)F)nc2)cc1)N[C@@H]1COc2nc([N+](=O)[O-])cn2C1`, for which the MIC is 0.69 µM (≈ 0.32 µg/mL) in test [1] and 30 µM (≈ 13.9 µg/mL) in test [2].

On to `O=C(COc1ccc(-c2ccc(F)nc2)cc1)N[C@@H]1COc2nc([N+](=O)[O-])cn2C1`, for which the MIC was found to be 0.69 µM (≈ 0.285 µg/mL) in test [1] and 31 µM (≈ 12.8 µg/mL) in test [2]. `O=C(COc1ccc(-c2ccc(OC(F)(F)F)cc2)cc1)N[C@@H]1COc2nc([N+](=O)[O-])cn2C1`: the MIC in test [1] was 0.18 µM (≈ 0.0861 µg/mL); in test [2], 25 µM (≈ 12 µg/mL). On to `O=C(COc1ccc(-c2ccc(F)cc2)cc1)N[C@@H]1COc2nc([N+](=O)[O-])cn2C1`, for which the results for the MIC in test [1] and in test [2] were 0.17 µM (≈ 0.0701 µg/mL) and 26 µM (≈ 10.7 µg/mL), respectively. For the compound `O=C(Cc1ccc(-c2ccc(F)nc2)cc1)N[C@@H]1COc2nc([N+](=O)[O-])cn2C1`, the MIC was 0.68 µM (≈ 0.27 µg/mL) in test [1] and above 32 µM in test [2]. On the same counts, the results for `O=C(Cc1ccc(-c2ccc(C(F)(F)F)nc2)cc1)N[C@@H]1COc2nc([N+](=O)[O-])cn2C1` are 0.46 µM (≈ 0.206 µg/mL) and above 32 µM.

Turning to `O=C(Cc1ccc(-c2ccc(OC(F)(F)F)cc2)cc1)N[C@@H]1COc2nc([N+](=O)[O-])cn2C1`, the MIC in test [1] is 0.22 µM (≈ 0.102 µg/mL); in test [2] it was 5 µM (≈ 2.31 µg/mL). The corresponding values for `O=C(Cc1ccc(-c2ccc(C(F)(F)F)cc2)cc1)N[C@@H]1COc2nc([N+](=O)[O-])cn2C1` are 0.44 µM (≈ 0.196 µg/mL) and 23 µM (≈ 10.3 µg/mL).

Take `O=C(Cc1ccc(-c2ccc(F)cc2)cc1)N[C@@H]1COc2nc([N+](=O)[O-])cn2C1`: the figures for the MIC in test [1] and in test [2] were 0.33 µM (≈ 0.131 µg/mL) and 11 µM (≈ 4.36 µg/mL), respectively. As for `O=C(CO[C@@H]1COc2nc([N+](=O)[O-])cn2C1)Nc1ccc(OC(F)(F)F)cc1`, the MIC came to 0.24 µM (≈ 0.0965 µg/mL) in test [1] and 7.8 µM (≈ 3.14 µg/mL) in test [2]. For the compound `CN(C(=O)N(C)[C@@H]1COc2nc([N+](=O)[O-])cn2C1)c1ccc(OC(F)(F)F)cc1`, the MIC in test [1] is 12 µM (≈ 4.98 µg/mL); in test [2] it was above 64 µM. For the compound `O=[N+]([O-])c1cn2c(n1)OC[C@@H](NC(=S)Nc1ccc(OC(F)(F)F)cc1)C2`, the MIC in test [1] is 8 µM (≈ 3.23 µg/mL); in test [2], above 64 µM.

Take `O=C(NCc1ccc(OC(F)(F)F)cc1)N[C@@H]1COc2nc([N+](=O)[O-])cn2C1`: the results for the MIC in test [1] and in test [2] were 0.27 µM (≈ 0.108 µg/mL) and 4.1 µM (≈ 1.65 µg/mL), respectively. As for `CN(C(=O)O[C@@H]1COc2nc([N+](=O)[O-])cn2C1)c1ccc(OC(F)(F)F)cc1`, the MIC in test [1] was 0.21 µM (≈ 0.0845 µg/mL); in test [2], 5.4 µM (≈ 2.17 µg/mL). Take `O=C(NCc1ccc(OC(F)(F)F)cc1)O[C@@H]1COc2nc([N+](=O)[O-])cn2C1`: the MIC worked out at 0.25 µM (≈ 0.101 µg/mL) in test [1] and 17 µM (≈ 6.84 µg/mL) in test [2]. As to `O=C(COc1ccc(OC(F)(F)F)cc1)N[C@@H]1COc2nc([N+](=O)[O-])cn2C1`, the figures for the MIC in test [1] and in test [2] were 0.16 µM (≈ 0.0644 µg/mL) and 10 µM (≈ 4.02 µg/mL), respectively.

For `O=[N+]([O-])c1cn2c(n1)OC[C@@H](OCc1ccc(-c3ccc(OC(F)(F)F)cc3)cc1)C2`, the minimum inhibitory concentration (MIC) in test [1] was determined as 0.35 µM (≈ 0.152 µg/mL).

A word on the MIC: it is the smallest concentration in the dilution series that meets the test's criterion for growth inhibition. Higher therefore signals weaker potency.
